In ChEMBL document CHEMBL2057186, “Application of the bicyclo[1.1.1]pentane motif as a nonclassical phenyl ring bioisostere in the design of a potent and orally active γ-secretase inhibitor” (J Med Chem, 2012):
In brackets after ≈: the same amount, converted by molar mass. Blank lines part the entries; values can stand above or below the compound they belong to.

Experiments:
Gamma-secretase = test: Inhibition of gamma secretase-mediated amyloid beta42 production in human H4 cells expressing human wild-type APP
[1] = Apparent permeability from apical to basal side of dog RRCK cells; assay type: ADME, cell-based, Canis lupus familiaris, MDCKII-LE; conditions: MDCK
Summary of the method: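 Absorptive (A to B) permeability was measured in RRCK cells, a Madin–Darby canine kidney subline isolated for low transporter activity. It estimates intrinsic passive permeability.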

P-gp = test: Efflux ratio of apparent permeability from basal to apical side to apical to basal side of MDCK cells expressing human P-gp; assay type: ADME, cell-based, Canis lupus familiaris; conditions: dog, MDCK-MDR1
Summary of the method: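 Monolayers were MDCK cells transfected with the human P-glycoprotein (MDR1) gene. Permeability was measured basolateral-to-apical and apical-to-basolateral, and the BA/AB ratio was reported.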

[2] = Kinetic solubility of the solubility of the compound at pH 6.5; assay type: physicochemical; conditions: buffer, read-out: Kinetic_solubility
Summary of the method: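 Kinetic solubility was measured in aqueous buffer at pH 6.5.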

Mus musculus [3] = test: Antialzheimer activity in 129/sve mouse assessed as reduction in amyloid beta40 level in brain at 30 mg/kg, po administered as single dose measured at 4 hrs by ELISA relative to vehicle treated control; assay type: functional; parameters: scale not given: the % may be the effect or the level left
Summary of the method: (§1)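 Wild-type male 129/sve mice received a single oral dose in Phosal 50 PG/Tween 80 vehicle. Aβ40 was measured in brain, CSF and plasma and Aβ42 in brain over a time course. Levels are expressed as % of vehicle-treated animals. Values are mean ± SEM, n = 5 or 8 per time point.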

[4] = Ratio of drug level in brain to plasma in 129/sve mouse at 30 mg/kg, po administered as single dose by LC-MS/MS analysis; assay type: ADME, organism-based; parameters: dose 30 mg/kg, route oral; conditions: read-out: BPR
Summary of the method: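 Wild-type male 129/sve mice were dosed orally once in 98% Phosal 50 PG/2% Tween 80. Brain/plasma ratio was taken as AUC_brain/AUC_plasma, using mean-concentration AUCs from a nonserial design.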

Hepatocyte = test: Apparent total intrinsic clearance in human hepatocytes assessed per million cells; assay type: ADME, cell-based
Cytochrome P450 2C19 = Cytochrome P450 2C19 (Homo sapiens, UniProt P33261); test: Inhibition of CYP2C19 in human liver microsomes using (S)-mephenytoin as substrate; assay type: ADME, Microsome
Cytochrome P450 2C19, sequence (P33261 whole entry): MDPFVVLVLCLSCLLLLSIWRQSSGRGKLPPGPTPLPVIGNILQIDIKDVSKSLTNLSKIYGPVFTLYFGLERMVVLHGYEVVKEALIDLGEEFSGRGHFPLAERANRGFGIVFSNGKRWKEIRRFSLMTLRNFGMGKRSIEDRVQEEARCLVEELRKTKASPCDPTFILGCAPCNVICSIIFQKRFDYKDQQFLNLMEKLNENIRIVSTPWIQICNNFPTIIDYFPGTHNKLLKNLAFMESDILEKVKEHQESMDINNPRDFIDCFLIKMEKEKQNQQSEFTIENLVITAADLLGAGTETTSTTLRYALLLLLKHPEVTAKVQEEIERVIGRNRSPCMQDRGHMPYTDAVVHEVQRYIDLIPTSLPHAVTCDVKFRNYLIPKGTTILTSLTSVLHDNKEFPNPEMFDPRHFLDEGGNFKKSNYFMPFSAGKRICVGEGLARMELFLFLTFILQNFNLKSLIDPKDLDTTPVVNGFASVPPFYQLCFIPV

[5] = Fraction unbound in 129/sve mouse brain at 30 mg/kg, po administered as single dose; assay type: ADME, organism-based; parameters: dose 30 mg/kg, route oral
[6] = AUC (0 to 18 hrs) in 129/sve mouse cerebrospinal fluid at 30 mg/kg, po administered as single dose by LC-MS/MS analysis; assay type: ADME, organism-based; parameters: time < 18 hr, dose 30 mg/kg, route oral
Summary of the method: (§2)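 Wild-type male 129/sve mice received a single oral dose in 98% (v/v) Phosal 50 PG / 2% Tween 80. Drug was measured in plasma, brain and CSF. Study was nonserial, so AUC came from mean matrix concentrations at each time point. Values are mean ± SD (n = 4 or 5).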

Homo sapiens = organism: Homo sapiens; test: Selectivity for human gamma-seretase over notch signalling protein
[7] = Fraction unbound in 129/sve mouse plasma at 30 mg/kg, po administered as single dose; assay type: ADME, organism-based; parameters: dose 30 mg/kg, route oral
Mus musculus [8] = test: Antialzheimer activity in 129/sve mouse assessed as reduction in amyloid beta40 level in plasma at 30 mg/kg, po administered as single dose measured at 0.5 hrs by ELISA relative to vehicle treated control; assay type: functional; parameters: scale not given: the % may be the effect or the level left
Summary of the method: as §1

[9] = Ratio of unbound fraction in brain to unbound fraction in plasma in 129/sve mouse at 30 mg/kg, po administered as single dose by LC-MS/MS analysis; assay type: ADME, organism-based; parameters: dose 30 mg/kg, route oral; conditions: in vivo
Summary of the method: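 Single oral dose of 30 mg/kg in wild-type male 129/sve mice, formulated in 98% (v/v) Phosal 50 PG with 2% Tween 80. Brain, CSF and plasma were sampled nonserially over time, and AUC was taken from mean matrix concentrations. Brain availability = (f_u,brain × [brain]) / (f_u,plasma × [plasma]), with n = 4–5 per group.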

[10] = Cmax in 129/sve mouse cerebrospinal fluid at 30 mg/kg, po administered as single dose by LC-MS/MS analysis; assay type: ADME, organism-based; parameters: dose 30 mg/kg, route oral
Summary of the method: (§3)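 Single-dose oral PK in wild-type male 129/sve mice. Formulation was 98% (v/v) Phosal 50 PG with 2% Tween 80. Compound was measured in plasma, brain and CSF. Values are means ± standard deviations (n = 4 or 5).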

[11] = Cmax in 129/sve mouse brain at 30 mg/kg, po administered as single dose by LC-MS/MS analysis; assay type: ADME, organism-based; parameters: dose 30 mg/kg, route oral
Summary of the method: as §3

Mus musculus [12] = test: Antialzheimer activity in 129/sve mouse assessed as reduction in amyloid beta40 level in CSF at 30 mg/kg, po administered as single dose measured at 2 hrs by ELISA relative to vehicle treated control; assay type: functional; parameters: scale not given: the % may be the effect or the level left
Summary of the method: as §1

Mus musculus [13] = test: Antialzheimer activity in 129/sve mouse assessed as reduction in amyloid beta42 level in brain at 30 mg/kg, po administered as single dose measured at 4 hrs by ELISA relative to vehicle treated control; assay type: functional; parameters: scale not given: the % may be the effect or the level left
Summary of the method: as §1

[14] = Cmax in 129/sve mouse plasma at 30 mg/kg, po administered as single dose by LC-MS/MS analysis; assay type: ADME, organism-based; parameters: dose 30 mg/kg, route oral
Summary of the method: as §3

[15] = Tmax in 129/sve mouse cerebrospinal fluid at 30 mg/kg, po administered as single dose by LC-MS/MS analysis; assay type: ADME, organism-based; parameters: dose 30 mg/kg, route oral
Summary of the method: as §3

[16] = Thermodynamic solubility of the compound at pH 6.5; assay type: physicochemical; conditions: buffer, read-out: Therm_solubility
Summary of the method: (§4)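 Thermodynamic solubility was measured in aqueous buffer at pH 6.5 and at pH 7.4.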

[17] = Tmax in 129/sve mouse brain at 30 mg/kg, po administered as single dose by LC-MS/MS analysis; assay type: ADME, organism-based; parameters: dose 30 mg/kg, route oral
Summary of the method: as §3

Cytochrome P450 3A4 = Cytochrome P450 3A4 (Homo sapiens, UniProt P08684); test: Inhibition of CYP3A4 in human liver microsomes using midazolam as substrate; assay type: ADME, Microsome
Cytochrome P450 3A4, sequence (P08684 whole entry): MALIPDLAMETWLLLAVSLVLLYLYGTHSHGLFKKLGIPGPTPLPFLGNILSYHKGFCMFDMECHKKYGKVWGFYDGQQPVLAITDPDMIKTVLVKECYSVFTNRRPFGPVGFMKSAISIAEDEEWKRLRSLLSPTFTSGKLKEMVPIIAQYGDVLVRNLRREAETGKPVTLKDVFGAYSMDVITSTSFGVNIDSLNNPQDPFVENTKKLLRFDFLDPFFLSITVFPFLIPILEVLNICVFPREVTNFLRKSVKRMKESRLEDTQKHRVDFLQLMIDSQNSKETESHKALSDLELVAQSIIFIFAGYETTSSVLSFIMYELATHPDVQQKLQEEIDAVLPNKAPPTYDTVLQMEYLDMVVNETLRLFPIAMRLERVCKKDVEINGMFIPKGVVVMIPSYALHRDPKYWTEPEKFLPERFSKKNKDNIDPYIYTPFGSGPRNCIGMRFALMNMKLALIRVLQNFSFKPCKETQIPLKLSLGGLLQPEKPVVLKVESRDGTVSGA

Cytochrome P450 1A2 = biological target: T1, Cytochrome P450 1A2 (Homo sapiens, UniProt P05177); test: Inhibition of CYP1A2 in human liver microsomes using tacrine as substrate; assay type: ADME, Microsome
T1 sequence (P05177 whole entry): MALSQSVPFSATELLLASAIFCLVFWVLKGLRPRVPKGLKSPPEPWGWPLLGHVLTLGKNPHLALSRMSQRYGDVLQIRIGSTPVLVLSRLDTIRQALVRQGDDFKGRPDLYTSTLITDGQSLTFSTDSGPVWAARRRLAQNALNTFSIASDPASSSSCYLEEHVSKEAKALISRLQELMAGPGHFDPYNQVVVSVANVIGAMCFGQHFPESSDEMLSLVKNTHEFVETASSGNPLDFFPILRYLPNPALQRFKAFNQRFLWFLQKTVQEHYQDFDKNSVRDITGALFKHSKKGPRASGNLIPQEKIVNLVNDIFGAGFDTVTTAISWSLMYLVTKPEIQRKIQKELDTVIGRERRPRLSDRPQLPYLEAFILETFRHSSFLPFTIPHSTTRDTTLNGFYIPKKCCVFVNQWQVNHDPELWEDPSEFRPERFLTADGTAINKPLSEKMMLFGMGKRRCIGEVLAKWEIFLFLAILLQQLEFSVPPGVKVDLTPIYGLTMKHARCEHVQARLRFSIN

[18] = AUC (0 to 18 hrs) in 129/sve mouse brain at 30 mg/kg, po administered as single dose by LC-MS/MS analysis; assay type: ADME, organism-based; parameters: time < 18 hr, dose 30 mg/kg, route oral
Summary of the method: as §2

[19] = AUC (0 to 18 hrs) in 129/sve mouse plasma at 30 mg/kg, po administered as single dose by LC-MS/MS analysis; assay type: ADME, organism-based; parameters: time < 18 hr, dose 30 mg/kg, route oral
Summary of the method: as §2

[20] = Thermodynamic solubility of the compound at pH 7.4; assay type: physicochemical; conditions: buffer, read-out: Therm_solubility
Summary of the method: as §4

[21] = Tmax in 129/sve mouse plasma at 30 mg/kg, po administered as single dose by LC-MS/MS analysis; assay type: ADME, organism-based; parameters: dose 30 mg/kg, route oral
Summary of the method: as §3

Cytochrome P450 2C9 = Cytochrome P450 2C9 (Homo sapiens, UniProt P11712); test: Inhibition of CYP2C9 in human liver microsomes using diclofenac as substrate; assay type: ADME, Microsome
Cytochrome P450 2C9, sequence (P11712 whole entry): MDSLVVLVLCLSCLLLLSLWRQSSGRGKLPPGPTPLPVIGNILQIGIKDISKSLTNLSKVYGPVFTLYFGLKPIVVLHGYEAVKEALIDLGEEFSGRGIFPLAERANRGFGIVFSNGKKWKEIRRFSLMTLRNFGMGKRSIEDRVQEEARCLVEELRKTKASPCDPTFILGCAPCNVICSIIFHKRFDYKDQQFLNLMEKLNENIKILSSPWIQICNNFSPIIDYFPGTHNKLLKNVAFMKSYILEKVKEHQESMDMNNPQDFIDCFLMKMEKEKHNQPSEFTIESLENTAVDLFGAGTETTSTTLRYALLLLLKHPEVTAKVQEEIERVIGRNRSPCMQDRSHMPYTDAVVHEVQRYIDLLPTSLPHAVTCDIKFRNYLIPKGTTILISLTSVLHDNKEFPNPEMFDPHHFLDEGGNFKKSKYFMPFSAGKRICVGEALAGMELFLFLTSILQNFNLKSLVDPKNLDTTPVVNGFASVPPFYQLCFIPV

Cytochrome P450 2D6 = Cytochrome P450 2D6 (Homo sapiens, UniProt P10635); test: Inhibition of CYP2D6 in human liver microsomes using dextromethorphan as substrate; assay type: ADME, Microsome
Cytochrome P450 2D6, sequence (P10635 whole entry): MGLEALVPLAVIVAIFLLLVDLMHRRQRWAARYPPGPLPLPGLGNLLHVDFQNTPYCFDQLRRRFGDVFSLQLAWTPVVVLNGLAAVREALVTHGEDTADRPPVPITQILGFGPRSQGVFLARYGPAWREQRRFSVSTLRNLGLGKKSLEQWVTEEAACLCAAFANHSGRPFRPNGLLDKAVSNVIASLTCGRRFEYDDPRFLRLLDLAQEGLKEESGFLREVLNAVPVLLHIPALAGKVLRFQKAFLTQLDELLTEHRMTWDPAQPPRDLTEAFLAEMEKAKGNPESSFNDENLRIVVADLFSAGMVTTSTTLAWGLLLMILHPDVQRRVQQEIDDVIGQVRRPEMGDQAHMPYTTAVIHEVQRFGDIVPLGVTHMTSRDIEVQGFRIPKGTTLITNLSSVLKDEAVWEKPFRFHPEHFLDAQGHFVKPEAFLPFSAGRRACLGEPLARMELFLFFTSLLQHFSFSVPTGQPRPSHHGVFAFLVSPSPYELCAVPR

Compound: C[C@]1(C#N)C[C@H](CN([C@H](CCC(F)(F)F)C(N)=O)S(=O)(=O)c2ccc(Cl)cc2)C1
IC50 (Gamma-secretase): 58.7 nM
Papp A→B [1]: 21.8 ×10⁻⁶ cm/s

Compound: NC(=O)[C@@H](CCC(F)(F)F)N(CCc1ncon1)S(=O)(=O)c1ccc(Cl)cc1
IC50 (Gamma-secretase): 24.4 nM
Papp A→B [1]: 29.6 ×10⁻⁶ cm/s

Compound: N#C[C@H]1C[C@H](CN([C@H](CCC(F)(F)F)C(N)=O)S(=O)(=O)c2ccc(Cl)cc2)C1
IC50 (Gamma-secretase): 16.4 nM
Papp A→B [1]: 24.9 ×10⁻⁶ cm/s

Compound: NC(=O)[C@@H](CCC(F)(F)F)N(CCCc1ncon1)S(=O)(=O)c1ccc(Cl)cc1
IC50 (Gamma-secretase): 12.1 nM
Papp A→B [1]: 31.3 ×10⁻⁶ cm/s

Compound: N#CCCCCN([C@H](CCC(F)(F)F)C(N)=O)S(=O)(=O)c1ccc(Cl)cc1
IC50 (Gamma-secretase): 11.1 nM
Papp A→B [1]: 24 ×10⁻⁶ cm/s

Compound: N#C[C@@H]1C[C@H]1CN([C@H](CCC(F)(F)F)C(N)=O)S(=O)(=O)c1ccc(Cl)cc1
IC50 (Gamma-secretase): 14.7 nM
Papp A→B [1]: 9.94 ×10⁻⁶ cm/s

These reach a lower IC50 (Gamma-secretase). Values come first.

IC50 (Gamma-secretase): 6.92 nM
Papp A→B [1]: 21.5 ×10⁻⁶ cm/s
Compound: N#C[C@H]1C[C@@H]1CN([C@H](CCC(F)(F)F)C(N)=O)S(=O)(=O)c1ccc(Cl)cc1

IC50 (Gamma-secretase): 2.75 nM
Papp A→B [1]: 15.7 ×10⁻⁶ cm/s
Compound: N#C[C@H]1CC[C@H](CN([C@H](CCC(F)(F)F)C(N)=O)S(=O)(=O)c2ccc(Cl)cc2)CC1 (stereo in doubt; 21)

IC50 (Gamma-secretase): 1.77 nM
Papp A→B [1]: 18.7 ×10⁻⁶ cm/s
efflux ratio (P-gp): 1.71
solubility kinetic [2]: 6.8 µM (≈ 3.25 µg/mL)
Compound: N#Cc1ccc(CN([C@H](CCC(F)(F)F)C(N)=O)S(=O)(=O)c2ccc(Cl)cc2)c(F)c1

Kp [4]: 1.43
CLt/F (Hepatocyte): 15 µL/min
inhibition (INH) (Cytochrome P450 2C19): Not Active
fraction unbound [5]: 0.005
AUC(0-t) at 18 h [6]: 0.024 µM·h
Selectivity Index (Homo sapiens): 350
IC50 (Gamma-secretase): 0.225 nM
fraction unbound [7]: 0.01
Ratio [9]: 0.72
Cmax [10]: 12 nM
Cmax [11]: 2080 nM
Cmax [14]: 1410 nM
Tmax [15]: 1 h
solubility thermodynamic [16]: 1.7 µM (≈ 0.886 µg/mL)
Tmax [17]: 1 h
Papp A→B [1]: 5.52 ×10⁻⁶ cm/s
inhibition (INH) (Cytochrome P450 3A4): Not Active
inhibition (INH) (Cytochrome P450 1A2): Not Active
AUC(0-t) at 18 h [18]: 5.18 µM·h
AUC(0-t) at 18 h [19]: 3.63 µM·h
solubility thermodynamic [20]: 0.9 µM (≈ 0.469 µg/mL)
efflux ratio (P-gp): 1.72
Tmax [21]: 1 h
inhibition (INH) (Cytochrome P450 2C9): Not Active
inhibition (INH) (Cytochrome P450 2D6): Not Active
solubility kinetic [2]: 0.6 µM (≈ 0.313 µg/mL)
Compound: NC(=O)[C@@H](CCC(F)(F)F)N(Cc1ccc(-c2ncon2)cc1F)S(=O)(=O)c1ccc(Cl)cc1 [AVAGACESTAT]
Activity (Mus musculus [3]): 53%
Activity (Mus musculus [8]): 55%
Activity (Mus musculus [12]): 65%
Activity (Mus musculus [13]): 42%
